Assay results from ChEMBL document CHEMBL4265907, “Design, synthesis and pharmacological evaluation of N4,N6-disubstituted pyrimidine-4,6-diamine derivatives as potent EGFR inhibitors in non-small cell lung cancer” (Eur J Med Chem, 2018).

Legend:
[1] = biological target: Epidermal growth factor receptor (Homo sapiens, UniProt P00533, DEL747/DEL747-750); experiment: Inhibition of N-terminal GST-tagged human EGFR del 747-750 mutant cytoplasmic domain expressed in baculovirus expression system using FAM-labeled peptide as substrate after 10 mins by mobility shift assay
Sequence of Epidermal growth factor receptor (P00533 with tags, fused parts or gaps DEL747/DEL747-750 limits assumed): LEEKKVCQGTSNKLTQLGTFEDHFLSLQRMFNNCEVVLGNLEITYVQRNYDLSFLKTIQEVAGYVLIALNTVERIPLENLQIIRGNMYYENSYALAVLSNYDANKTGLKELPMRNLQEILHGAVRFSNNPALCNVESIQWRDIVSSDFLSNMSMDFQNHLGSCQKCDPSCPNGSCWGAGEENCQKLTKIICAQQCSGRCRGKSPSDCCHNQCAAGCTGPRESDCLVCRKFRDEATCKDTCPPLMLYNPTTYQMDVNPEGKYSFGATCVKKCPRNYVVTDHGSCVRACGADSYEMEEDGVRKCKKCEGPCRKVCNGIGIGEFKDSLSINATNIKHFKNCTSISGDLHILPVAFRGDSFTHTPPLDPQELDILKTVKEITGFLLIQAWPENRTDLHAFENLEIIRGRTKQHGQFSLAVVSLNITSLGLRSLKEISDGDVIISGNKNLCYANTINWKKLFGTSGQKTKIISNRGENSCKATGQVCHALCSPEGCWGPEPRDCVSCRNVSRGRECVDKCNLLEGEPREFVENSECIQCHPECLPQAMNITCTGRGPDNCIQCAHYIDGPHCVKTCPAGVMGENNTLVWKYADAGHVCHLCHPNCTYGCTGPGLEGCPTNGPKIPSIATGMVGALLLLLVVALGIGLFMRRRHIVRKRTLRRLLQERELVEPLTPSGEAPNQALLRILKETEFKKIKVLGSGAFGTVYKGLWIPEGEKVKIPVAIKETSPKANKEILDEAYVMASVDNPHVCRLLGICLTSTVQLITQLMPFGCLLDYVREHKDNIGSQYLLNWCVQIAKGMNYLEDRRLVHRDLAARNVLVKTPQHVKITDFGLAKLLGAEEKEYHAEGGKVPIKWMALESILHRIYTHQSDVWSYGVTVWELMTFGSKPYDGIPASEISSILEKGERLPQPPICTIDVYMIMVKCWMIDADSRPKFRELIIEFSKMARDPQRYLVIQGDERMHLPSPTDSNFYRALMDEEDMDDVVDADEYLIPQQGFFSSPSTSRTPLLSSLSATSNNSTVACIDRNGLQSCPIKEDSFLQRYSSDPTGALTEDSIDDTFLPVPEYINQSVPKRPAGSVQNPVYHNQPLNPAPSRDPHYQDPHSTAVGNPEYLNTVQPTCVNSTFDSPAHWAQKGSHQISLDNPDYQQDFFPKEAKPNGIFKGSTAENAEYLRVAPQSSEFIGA

[2] = biological target: Platelet-derived growth factor receptor alpha (Homo sapiens) (UniProt P16234); experiment: Inhibition of recombinant human GST-tagged PDGFRalpha cytoplasmic domain (550 to 1089 residues) expressed in baculovirus expression system at 1 uM using FAM-labeled peptide as substrate after 10 mins by mobility shift assay relative to control
Summary of the method: (§1)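 Caliper mobility-shift kinase assay. Kinase in kinase base buffer was preincubated with compound for 10 min at room temperature. FAM-labelled peptide and ATP at Km were then added, and the reaction ran at 28 °C until quenched with buffer. Screening concentration was 1 µM. Percent inhibition = (max − conversion)/(max − min) × 100, with DMSO as max and a low control as min.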

[3] = biological target: Receptor tyrosine-protein kinase erbB-4 (Homo sapiens) (UniProt Q15303); experiment: Inhibition of N-terminal GST-tagged human HER4 cytoplasmic domain (676 to 1308 residues) expressed in baculovirus expression system at 1 uM using FAM-labeled peptide as substrate after 10 mins by mobility shift assay relative to control; summary of the method: as §1
[4] = biological target: Fibroblast growth factor receptor 2 (Homo sapiens) (UniProt P21802); experiment: Inhibition of N-terminal GST-tagged human FGFR2 cytoplasmic domain (399 to 821 residues) expressed in baculovirus expression system at 1 uM using FAM-labeled peptide as substrate after 10 mins by mobility shift assay relative to control; summary of the method: as §1
[5] = biological target: Fibroblast growth factor receptor 4 (Homo sapiens) (UniProt P22455); experiment: Inhibition of N-terminal GST-tagged human FGFR4 cytoplasmic domain (460 to 802 residues) expressed in baculovirus expression system at 1 uM using FAM-labeled peptide as substrate after 10 mins by mobility shift assay relative to control; summary of the method: as §1
[6] = biological target: Hepatocyte growth factor receptor (Homo sapiens) (UniProt P08581); experiment: Inhibition of N-terminal GST-tagged human MET cytoplasmic domain (956 to 1390 residues) expressed in baculovirus expression system at 1 uM using FAM-labeled peptide as substrate after 10 mins by mobility shift assay relative to control; summary of the method: as §1
[7] = biological target: Proto-oncogene tyrosine-protein kinase Src (Homo sapiens) (UniProt P12931); experiment: Inhibition of N-terminal GST-tagged full length human SRC cytoplasmic domain (1 to 536 residues) expressed in baculovirus expression system at 1 uM using FAM-labeled peptide as substrate after 10 mins by mobility shift assay relative to control; summary of the method: as §1
[8] = biological target: Tyrosine-protein kinase JAK2 (Homo sapiens) (UniProt O60674); experiment: Inhibition of human N-terminal His-tagged JAK2 catalytic domain (826 to 1132 residues) expressed in baculovirus expression system at 1 uM using FAM-labeled peptide as substrate after 10 mins by mobility shift assay relative to control; summary of the method: as §1
Sequence of Tyrosine-protein kinase JAK2 (Homo sapiens) (O60674 whole entry, the tested form may be a part): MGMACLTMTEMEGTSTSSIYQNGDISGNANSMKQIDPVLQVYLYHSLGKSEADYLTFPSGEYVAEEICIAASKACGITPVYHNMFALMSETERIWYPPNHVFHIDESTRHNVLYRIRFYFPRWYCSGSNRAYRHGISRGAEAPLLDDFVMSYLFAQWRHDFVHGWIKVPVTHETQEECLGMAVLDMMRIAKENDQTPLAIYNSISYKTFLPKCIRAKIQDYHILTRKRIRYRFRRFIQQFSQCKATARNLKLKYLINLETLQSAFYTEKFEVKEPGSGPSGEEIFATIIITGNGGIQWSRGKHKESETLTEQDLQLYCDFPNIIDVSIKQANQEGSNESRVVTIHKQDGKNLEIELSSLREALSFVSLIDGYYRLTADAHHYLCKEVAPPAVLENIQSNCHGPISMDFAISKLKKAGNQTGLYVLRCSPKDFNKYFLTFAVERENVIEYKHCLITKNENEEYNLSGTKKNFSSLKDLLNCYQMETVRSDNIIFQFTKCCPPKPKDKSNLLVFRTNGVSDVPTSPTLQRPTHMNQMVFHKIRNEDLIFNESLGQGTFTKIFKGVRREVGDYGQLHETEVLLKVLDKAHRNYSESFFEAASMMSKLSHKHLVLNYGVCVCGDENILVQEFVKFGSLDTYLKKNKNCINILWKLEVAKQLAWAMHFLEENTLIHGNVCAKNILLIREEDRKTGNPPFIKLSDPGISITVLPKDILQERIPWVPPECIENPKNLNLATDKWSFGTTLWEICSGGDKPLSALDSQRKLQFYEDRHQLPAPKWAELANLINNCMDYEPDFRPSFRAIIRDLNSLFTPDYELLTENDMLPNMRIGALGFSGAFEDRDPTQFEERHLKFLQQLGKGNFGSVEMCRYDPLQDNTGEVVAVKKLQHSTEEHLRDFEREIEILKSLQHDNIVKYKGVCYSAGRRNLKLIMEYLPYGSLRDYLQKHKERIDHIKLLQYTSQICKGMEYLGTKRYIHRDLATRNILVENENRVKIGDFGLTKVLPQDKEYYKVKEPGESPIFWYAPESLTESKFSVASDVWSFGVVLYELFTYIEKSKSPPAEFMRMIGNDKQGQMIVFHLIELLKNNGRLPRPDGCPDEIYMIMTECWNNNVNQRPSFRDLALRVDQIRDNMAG

[9] = biological target: RAC-alpha serine/threonine-protein kinase (Homo sapiens) (UniProt P31749); experiment: Inhibition of recombinant human N-terminal His-tagged full length human AKT1 (1 to 480 residues) expressed in baculovirus infected Sf9 insect cells at 1 uM using FAM-labeled peptide as substrate after 10 mins by mobility shift assay relative to control; summary of the method: as §1
[10] = biological target: Tyrosine-protein kinase JAK1 (Homo sapiens) (UniProt P23458); experiment: Inhibition of human N-terminal GST-tagged JAK1 catalytic domain (850 to 1154 residues) expressed in baculovirus expression system at 1 uM using FAM-labeled peptide as substrate after 10 mins by mobility shift assay relative to control; summary of the method: as §1
[11] = biological target: Non-receptor tyrosine-protein kinase TYK2 (Homo sapiens) (UniProt P29597); experiment: Inhibition of human N-terminal GST-tagged TYK2 catalytic domain (871 to 1187 residues) expressed in baculovirus expression system at 1 uM using FAM-labeled peptide as substrate after 10 mins by mobility shift assay relative to control; summary of the method: as §1
Sequence of Non-receptor tyrosine-protein kinase TYK2 (Homo sapiens) (P29597 whole entry, the tested form may be a part): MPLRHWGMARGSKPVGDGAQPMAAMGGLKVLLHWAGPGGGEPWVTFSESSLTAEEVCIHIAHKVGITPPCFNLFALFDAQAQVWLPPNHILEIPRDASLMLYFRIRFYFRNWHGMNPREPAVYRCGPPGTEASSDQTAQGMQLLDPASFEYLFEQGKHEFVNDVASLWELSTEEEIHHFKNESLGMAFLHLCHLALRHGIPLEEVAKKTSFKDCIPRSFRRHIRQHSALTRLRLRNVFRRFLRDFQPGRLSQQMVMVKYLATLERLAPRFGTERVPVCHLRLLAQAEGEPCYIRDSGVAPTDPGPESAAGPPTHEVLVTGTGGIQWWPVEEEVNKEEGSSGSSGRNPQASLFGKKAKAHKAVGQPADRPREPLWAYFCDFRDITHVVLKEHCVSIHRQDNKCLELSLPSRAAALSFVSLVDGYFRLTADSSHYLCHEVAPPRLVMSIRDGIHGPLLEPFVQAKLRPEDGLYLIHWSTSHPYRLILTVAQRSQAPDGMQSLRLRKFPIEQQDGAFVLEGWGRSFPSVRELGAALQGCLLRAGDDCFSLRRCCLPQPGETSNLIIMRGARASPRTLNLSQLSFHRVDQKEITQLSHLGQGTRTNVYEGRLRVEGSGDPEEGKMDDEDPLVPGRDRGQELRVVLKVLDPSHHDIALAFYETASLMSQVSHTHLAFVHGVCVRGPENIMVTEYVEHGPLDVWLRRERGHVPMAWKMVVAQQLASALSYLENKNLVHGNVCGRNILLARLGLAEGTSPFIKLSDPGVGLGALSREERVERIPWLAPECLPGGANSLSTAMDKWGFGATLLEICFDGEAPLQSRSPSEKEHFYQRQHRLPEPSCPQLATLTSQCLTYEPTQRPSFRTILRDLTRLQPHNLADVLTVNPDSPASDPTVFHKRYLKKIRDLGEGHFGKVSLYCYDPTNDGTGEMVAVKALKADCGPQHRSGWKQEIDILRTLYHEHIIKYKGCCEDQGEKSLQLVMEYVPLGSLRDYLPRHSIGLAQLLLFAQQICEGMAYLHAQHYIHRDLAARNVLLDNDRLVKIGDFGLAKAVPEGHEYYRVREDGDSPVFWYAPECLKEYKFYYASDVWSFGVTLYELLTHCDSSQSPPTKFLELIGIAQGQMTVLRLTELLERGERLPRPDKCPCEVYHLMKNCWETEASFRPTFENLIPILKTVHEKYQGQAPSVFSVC

[12] = biological target: Mast/stem cell growth factor receptor Kit (Homo sapiens) (UniProt P10721); experiment: Inhibition of recombinant human N-terminal GST-tagged c-KIT (544 to end residues) expressed in baculovirus infected Sf21 cells at 1 uM using FAM-labeled peptide as substrate after 10 mins by mobility shift assay relative to control; summary of the method: as §1
[13] = biological target: Mitogen-activated protein kinase kinase kinase kinase 4 (Homo sapiens) (UniProt O95819); experiment: Inhibition of human N-terminal GST-tagged full length MAP4K4 catalytic domain (1 to 328 residues) expressed in baculovirus expression system at 1 uM using FAM-labeled peptide as substrate after 10 mins by mobility shift assay relative to control; summary of the method: as §1
Sequence of Mitogen-activated protein kinase kinase kinase kinase 4 (Homo sapiens) (O95819 2-1239 limits assumed): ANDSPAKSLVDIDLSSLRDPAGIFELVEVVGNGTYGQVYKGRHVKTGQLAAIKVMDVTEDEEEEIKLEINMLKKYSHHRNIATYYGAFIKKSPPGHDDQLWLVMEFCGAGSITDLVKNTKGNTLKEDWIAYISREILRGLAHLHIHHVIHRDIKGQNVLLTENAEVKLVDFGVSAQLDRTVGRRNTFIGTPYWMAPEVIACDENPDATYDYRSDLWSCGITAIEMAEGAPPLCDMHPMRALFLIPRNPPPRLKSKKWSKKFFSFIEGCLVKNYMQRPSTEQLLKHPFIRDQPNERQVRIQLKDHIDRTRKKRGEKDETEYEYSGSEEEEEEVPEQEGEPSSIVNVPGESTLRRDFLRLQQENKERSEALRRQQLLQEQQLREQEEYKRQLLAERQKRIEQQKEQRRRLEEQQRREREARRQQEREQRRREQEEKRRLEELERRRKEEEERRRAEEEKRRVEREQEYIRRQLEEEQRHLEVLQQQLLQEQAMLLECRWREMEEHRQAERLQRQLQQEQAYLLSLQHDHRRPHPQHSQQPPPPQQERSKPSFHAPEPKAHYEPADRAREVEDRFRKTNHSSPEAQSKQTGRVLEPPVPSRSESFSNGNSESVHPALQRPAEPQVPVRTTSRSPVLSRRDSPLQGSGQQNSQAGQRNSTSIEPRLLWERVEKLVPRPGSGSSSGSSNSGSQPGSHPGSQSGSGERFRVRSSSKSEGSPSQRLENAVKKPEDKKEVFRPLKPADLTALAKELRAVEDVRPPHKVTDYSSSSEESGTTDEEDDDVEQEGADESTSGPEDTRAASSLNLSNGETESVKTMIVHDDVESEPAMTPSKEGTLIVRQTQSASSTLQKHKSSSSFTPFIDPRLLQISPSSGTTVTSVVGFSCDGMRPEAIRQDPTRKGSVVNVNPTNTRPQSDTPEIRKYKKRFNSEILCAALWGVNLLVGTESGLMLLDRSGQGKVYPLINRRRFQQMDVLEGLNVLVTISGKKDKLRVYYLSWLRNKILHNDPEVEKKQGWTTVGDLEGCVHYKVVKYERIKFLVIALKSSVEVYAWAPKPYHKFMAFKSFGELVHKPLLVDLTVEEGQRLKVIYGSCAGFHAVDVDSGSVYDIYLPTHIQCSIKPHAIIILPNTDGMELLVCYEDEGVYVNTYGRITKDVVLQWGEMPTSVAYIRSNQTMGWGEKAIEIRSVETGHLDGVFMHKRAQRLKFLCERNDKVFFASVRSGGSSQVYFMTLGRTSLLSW

[14] = biological target: T1, Inhibitor of nuclear factor kappa-B kinase subunit beta (Homo sapiens) (UniProt O14920); experiment: Inhibition of human N-terminal His-tagged truncated IKKB (1 to 662 residues) expressed in baculovirus expression system at 1 uM using FAM-labeled peptide as substrate after 10 mins by mobility shift assay relative to control; summary of the method: as §1
T1 sequence (whole entry): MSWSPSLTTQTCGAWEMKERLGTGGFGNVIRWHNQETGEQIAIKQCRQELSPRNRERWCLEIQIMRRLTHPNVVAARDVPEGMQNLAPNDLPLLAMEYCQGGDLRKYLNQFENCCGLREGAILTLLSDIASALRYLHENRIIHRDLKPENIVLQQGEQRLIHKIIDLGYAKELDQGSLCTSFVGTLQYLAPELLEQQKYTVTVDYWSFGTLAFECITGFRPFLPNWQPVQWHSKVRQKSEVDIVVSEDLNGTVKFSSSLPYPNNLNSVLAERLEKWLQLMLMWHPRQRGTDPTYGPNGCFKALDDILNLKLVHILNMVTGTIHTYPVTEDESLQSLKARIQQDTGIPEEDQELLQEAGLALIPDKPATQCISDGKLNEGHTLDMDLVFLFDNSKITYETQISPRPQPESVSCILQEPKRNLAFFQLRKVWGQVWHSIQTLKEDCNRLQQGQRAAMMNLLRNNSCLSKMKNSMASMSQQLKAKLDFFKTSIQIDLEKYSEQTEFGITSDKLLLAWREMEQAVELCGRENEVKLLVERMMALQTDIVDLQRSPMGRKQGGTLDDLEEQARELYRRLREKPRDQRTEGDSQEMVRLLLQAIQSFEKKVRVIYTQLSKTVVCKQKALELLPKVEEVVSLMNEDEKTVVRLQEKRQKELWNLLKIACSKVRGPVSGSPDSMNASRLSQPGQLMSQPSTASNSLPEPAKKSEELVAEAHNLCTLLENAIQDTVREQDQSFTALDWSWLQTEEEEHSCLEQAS

[15] = biological target: Vascular endothelial growth factor receptor 2 (Homo sapiens) (UniProt P35968); experiment: Inhibition of N-terminal GST-tagged human KDR cytoplasmic domain (790 to 1356 residues) expressed in baculovirus expression system at […] using FAM-labeled peptide as substrate after 10 mins by mobility shift assay relative to control; summary of the method: as §1
[16] = test system: HCC827; experiment: Antiproliferative activity against human HCC827 cells after 72 hrs by MTT assay; format: functional, cell-based; settings: HCC827, 72 h
Summary of the method: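 Cells seeded at 3000/well in growth medium with 10% FBS and left overnight. Treated in triplicate for 72 h at nine concentrations (0.458 to 30,000 nM), with DMSO-only controls. MTT (5 mg/mL) added for the last 4 h, formazan dissolved in DMSO, absorbance read at 490 nm. IC50 from non-linear sigmoidal dose-response fit.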

COc1cccc(Nc2cc(NC(=O)CCCC(=O)O)ncn2)c1
IC50 [1]: 12 nM
inhibition [2]: 8%
inhibition [3]: 21.7%
inhibition [4]: 21.4%
inhibition [5]: 21.6%
inhibition [6]: 12%
inhibition [7]: 16.6%
inhibition [8]: 17.7%
inhibition [9]: 6.8%
inhibition [10]: -0.7%
inhibition [11]: -4.4%
inhibition [12]: 13.3%
inhibition [13]: 13.5%
inhibition [14]: 13.3%
inhibition [15]: 10.5%

O=C(O)CCCC(=O)Nc1cc(Nc2cccc(Cl)c2)ncn1
inhibition [2]: 43%
inhibition [3]: 88.6%
inhibition [4]: 16.5%
inhibition [5]: 8.8%
inhibition [6]: 4%
inhibition [7]: 83.7%
inhibition [8]: 12.7%
inhibition [9]: 0%
inhibition [10]: -1%
inhibition [11]: -0.6%
inhibition [12]: 13.3%
inhibition [13]: 78.2%
inhibition [14]: 1.1%
IC50 [16]: 4020 nM
inhibition [15]: 8.5%

CCOC(=O)c1ccc(Nc2cc(NC(=O)CCCC(=O)O)ncn2)cc1
IC50 [1]: 21 nM
inhibition [2]: 4.7%
inhibition [3]: 27.1%
inhibition [4]: 7.2%
inhibition [5]: -0.6%
inhibition [6]: 4.4%
inhibition [7]: 11.4%
inhibition [8]: 4.2%
inhibition [9]: 4.7%
inhibition [10]: -3.1%
inhibition [11]: -1.4%
inhibition [12]: 5.9%
inhibition [13]: 56.3%
inhibition [14]: 1.2%
inhibition [15]: -1.4%

O=C(O)CCCC(=O)Nc1cc(N2CCOCC2)ncn1
IC50 [1]: 11 nM
inhibition [2]: 9.2%
inhibition [3]: 8.3%
inhibition [4]: 5.9%
inhibition [5]: 4%
inhibition [6]: 9.2%
inhibition [7]: 11.7%
inhibition [8]: 0.2%
inhibition [9]: -3%
inhibition [10]: -2.4%
inhibition [11]: 2.5%
inhibition [12]: -4.4%
inhibition [13]: 21.6%
inhibition [14]: -3.2%
IC50 [16]: 1560 nM
inhibition [15]: 14.4%

COc1ccc(Nc2cc(NC(=O)c3ccccc3)ncn2)cc1
IC50 [1]: 26 nM
inhibition [2]: 21.7%
inhibition [3]: 71.4%
inhibition [4]: 8.3%
inhibition [5]: 1.8%
inhibition [6]: 3.3%
inhibition [7]: 27.7%
inhibition [8]: -4.2%
inhibition [9]: -3.4%
inhibition [10]: -0.8%
inhibition [11]: -7.9%
inhibition [12]: 26%
inhibition [13]: 44.8%
inhibition [14]: 3.5%
IC50 [16]: 5350 nM
inhibition [15]: 12.4%

COc1cccc(Nc2cc(Nc3cc(OC)ccc3OC)ncn2)c1
inhibition [2]: 26.9%
inhibition [3]: 11.3%
inhibition [4]: 9.8%
inhibition [5]: 4.8%
inhibition [6]: 7.2%
inhibition [7]: 33.2%
inhibition [8]: 0.7%
inhibition [9]: -2.1%
inhibition [10]: -1.4%
inhibition [11]: 0%
inhibition [12]: 0.4%
inhibition [13]: 53.5%
inhibition [14]: -2.1%
IC50 [16]: 1140 nM
inhibition [15]: 7.3%
